Experimental data as given in PMC8774845 (Plant Physiology, 2021).
Where “and” joins values, the source holds several entries; their conditions need not be identical. Equal values may be shown once. Entries after “also recorded” stand apart in the source; their conditions may differ. Read-outs that look alike come from different tables or passages of the source.

Key:
PpADT-Gmut^103 = test: Inhibition of PDT activity by Phe, mutant enzyme; type: biochemical, Pinus pinaster; conditions: read-out: IC50 (μM) for Phe; PDT reaction, 1 mM of substrate (Ppa); Asn324→Ser
In short: (§1)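 PpADT-G point mutants were made by site-directed mutagenesis, expressed His-tagged in E. coli BL21 DE3 RIL and Ni-purified. About 5 µg of protein in 50 mM Tris pH 8.0 was preincubated 5 min with varying Phe. The PDT reaction started with 1 mM Ppa at 30°C and was stopped with 2 M NaOH. Phenylpyruvate was read by absorbance at 321 nm against a phenylpyruvate calibration. Triplicate; IC50 was fitted.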

PpADT-Gmut^1 [1] = test: Inhibition of PDT activity by Phe, chimeric enzyme; type: biochemical, Pinus pinaster
In short: (§2)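 PDT reaction: about 5 µg of His-tagged, Ni-purified Pinus pinaster ADT (wild-type or fusion-PCR chimera) in 50 mM Tris pH 8.0 was preincubated 5 min with Phe. The reaction started with 1 mM Ppa at 30°C; Ppa content was first verified by HCl conversion. It was stopped with 2 M NaOH and left ≥10 min at room temperature. Phenylpyruvate was read at 321 nm against a calibration curve. At least duplicate; IC50, Ki and inhibition type came from kinetic fitting.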

PpADT-Gmut^9 = test: Inhibition of PDT activity by Phe, mutant enzyme; type: biochemical, Pinus pinaster; conditions: read-out: IC50 (μM) for Phe; PDT reaction, 1 mM of substrate (Ppa); Ala314→Val, Ala316→Ser, Val317→Ala
In short: (§3)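 Ni-purified His-tagged mutants, expressed in E. coli BL21 DE3 RIL, were assayed for PDT activity. About 5 µg protein in 50 mM Tris pH 8.0 was preincubated 5 min at 30°C with varying Phe. Reactions were started with 1 mM prephenate, stopped with 2 M NaOH and read at 321 nm against a phenylpyruvate calibration. Runs were in triplicate, linear ≥5 min, with IC50 obtained by kinetic fitting.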

PpADT-Gmut^62 = test: Inhibition of PDT activity by Phe, mutant enzyme; type: biochemical, Pinus pinaster; conditions: read-out: IC50 (μM) for Phe; PDT reaction, 1 mM of substrate (Ppa); Thr303→Ala, Leu304→His
In short: as §3

AtADT4 = AtADT4 (Arabidopsis thaliana, UniProt O22241); test: Effect of 100 μM Phe over ADT activity, recombinant type-II ADT; type: biochemical, A. thaliana; conditions: 100 µM of Phe, 100 µM of substrate (Agn)
AtADT4, sequence (O22241 35-424): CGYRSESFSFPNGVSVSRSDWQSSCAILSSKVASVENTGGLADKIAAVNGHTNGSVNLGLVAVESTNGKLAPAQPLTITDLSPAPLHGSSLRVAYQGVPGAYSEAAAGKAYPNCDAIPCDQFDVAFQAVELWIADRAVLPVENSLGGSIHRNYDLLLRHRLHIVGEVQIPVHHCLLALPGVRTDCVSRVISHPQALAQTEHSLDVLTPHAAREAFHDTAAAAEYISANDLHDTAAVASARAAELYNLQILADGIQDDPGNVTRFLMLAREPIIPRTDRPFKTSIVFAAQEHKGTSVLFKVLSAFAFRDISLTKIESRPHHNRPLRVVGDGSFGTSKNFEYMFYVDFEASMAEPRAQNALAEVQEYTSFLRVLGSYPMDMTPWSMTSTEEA
In short: (§4)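 Type-I or type-II plant ADT ORFs were cloned from cDNA into pET30b without the putative plastid transit peptide and with a C-terminal His tag. Proteins were expressed in E. coli BL21 DE3 RIL (0.5 mM IPTG, 18–20 h at 12°C) and Ni-purified. About 1 µg was preincubated 5 min with 100 µM Phe in 50 mM Tris pH 8.0. Reaction started with 100 µM Agn at 30°C and was stopped with methanol. Phe formed was quantified by UPLC/MS. Activity is relative to the no-Phe control (100%); triplicate.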

Potri11G4700 = test: Effect of 100 μM Phe over ADT activity, recombinant type-I ADT; type: biochemical, Populus trichocarpa; conditions: 100 µM of Phe, 100 µM of substrate (Agn), compared to control (absence of Phe)
In short: as §4

PpADT-Cmut^1 [2] = test: Inhibition of ADT activity by Phe, chimeric enzyme; type: biochemical, Pinus pinaster; conditions: read-out: ADT IC50 (μM of Phe), 0.1 mM of Agn
In short: (§5)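 The Pinus pinaster ADT was used either as wild-type or as chimeras made by fusion PCR. It was His-tagged without the transit peptide, expressed in E. coli BL21 DE3 RIL and Ni-purified. About 1 µg of protein in 50 mM Tris pH 8.0 was preincubated 5 min with a range of Phe concentrations. Reaction started with 0.1 mM Agn at 30°C and was stopped with methanol. Phe product was quantified by UPLC/MS, with linearity checked over ≥5 min. At least duplicate; IC50 from kinetic fitting.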

PpADT-Gmut^16 = test: Inhibition of PDT activity by Phe, mutant enzyme; type: biochemical, Pinus pinaster; conditions: read-out: IC50 (μM) for Phe; PDT reaction, 1 mM of substrate (Ppa); Ala316→Ser, Val317→Ala
In short: as §3

plastidial CM [3] = conditions: read-out: Ki, inhibition of plastidial CM by Phe; ref Benesova and Bode, 1992; cited from earlier work
PpADT-Gmut^13 = test: Inhibition of PDT activity by Phe, mutant enzyme; type: biochemical, Pinus pinaster; conditions: read-out: IC50 (μM) for Phe; PDT reaction, 1 mM of substrate (Ppa); Val317→Ala
In short: as §1

Zeama2G125923 = test: Effect of 100 μM Phe over ADT activity, recombinant type-II ADT; type: biochemical, Zea mays; conditions: 100 µM of Phe, 100 µM of substrate (Agn)
In short: as §4

PpADT-Gmut^1 [4] = test: Inhibition of ADT activity by Phe, chimeric enzyme; type: biochemical, Pinus pinaster; conditions: read-out: ADT IC50 (μM of Phe), 0.1 mM of Agn
In short: as §5

PpADT-C [5] = test: Inhibition of ADT activity by Phe, recombinant enzyme; type: biochemical, Pinus pinaster; conditions: read-out: ADT IC50 (μM of Phe), 0.1 mM of Agn
In short: as §5

PpADT-Gmut^102 = test: Inhibition of PDT activity by Phe, mutant enzyme; type: biochemical, Pinus pinaster; conditions: read-out: IC50 (μM) for Phe; PDT reaction, 1 mM of substrate (Ppa); Leu320→Phe
In short: as §1

PpADT-C [6] = test: Inhibition of PDT activity by Phe, recombinant enzyme; type: biochemical, Pinus pinaster
In short: as §2

PpADT-Gmut^10 = test: Inhibition of PDT activity by Phe, mutant enzyme; type: biochemical, Pinus pinaster; conditions: read-out: IC50 (μM) for Phe; PDT reaction, 1 mM of substrate (Ppa); Leu320→Phe, Asn324→Ser
In short: as §3

PpADT-Gmut^8 [7] = test: Inhibition of PDT activity by Phe, mutant enzyme; type: biochemical, Pinus pinaster; conditions: read-out: IC50 (μM) for Phe; PDT reaction, 1 mM of substrate (Ppa); Pro308→Thr, Gly309→Ser
In short: as §3

Potri4G188100 = test: Effect of 100 μM Phe over ADT activity, recombinant type-II ADT; type: biochemical, P. trichocarpa; conditions: 100 µM of Phe, 100 µM of substrate (Agn)
In short: as §4

PpADT-Gmut^11 = test: Inhibition of PDT activity by Phe, mutant enzyme; type: biochemical, Pinus pinaster; conditions: read-out: IC50 (μM) for Phe; PDT reaction, 1 mM of substrate (Ppa); Ala314→Val
In short: as §1

PpADT-Gmut^6 = test: Inhibition of PDT activity by Phe, mutant enzyme; type: biochemical, Pinus pinaster; conditions: read-out: IC50 (μM) for Phe; PDT reaction, 1 mM of substrate (Ppa); Thr303→Ala, Leu304→Gln
In short: as §3

PpADT-Cmut^1 [8] = test: Inhibition of PDT activity by Phe, chimeric enzyme; type: biochemical, Pinus pinaster
In short: as §2

Orysa4G33390 = test: Effect of 100 μM Phe over ADT activity, recombinant type-II ADT; type: biochemical, O. sativa; conditions: 100 µM of Phe, 100 µM of substrate (Agn)
In short: as §4

AtADT1 = AtADT1 (Arabidopsis thaliana, UniProt Q9SA96); test: Effect of 100 μM Phe over ADT activity, recombinant type-I ADT; type: biochemical, A. thaliana; conditions: 100 µM of Phe, 100 µM of substrate (Agn), compared to control (absence of Phe)
AtADT1, sequence (Q9SA96 49-392): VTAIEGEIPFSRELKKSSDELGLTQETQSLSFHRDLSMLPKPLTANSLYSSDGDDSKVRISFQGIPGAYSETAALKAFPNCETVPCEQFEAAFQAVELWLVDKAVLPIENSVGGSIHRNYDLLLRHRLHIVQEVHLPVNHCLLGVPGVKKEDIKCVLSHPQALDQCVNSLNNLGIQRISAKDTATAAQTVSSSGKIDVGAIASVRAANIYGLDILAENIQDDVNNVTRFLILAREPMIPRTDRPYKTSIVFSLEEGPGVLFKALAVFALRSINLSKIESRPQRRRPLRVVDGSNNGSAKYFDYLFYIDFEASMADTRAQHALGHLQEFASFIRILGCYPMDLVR
In short: as §4

plastidial CM [9] = conditions: read-out: IC50, inhibition of plastidial CM by Phe; ref Kroll et al., 2017; cited from earlier work
ADT activity = conditions: read-out: IC50 for ADT activity; crude plant extracts; ref Jung et al., 1986; cited from earlier work
plastidial CM [10] = conditions: read-out: Ki, inhibition of plastidial CM by Phe; ref Kuroki and Conn, 1988; cited from earlier work
PpADT-G [11] = test: Inhibition of PDT activity by Phe, recombinant enzyme; type: biochemical, Pinus pinaster
In short: as §2

plastidial CM [12] = conditions: read-out: IC50, inhibition of plastidial CM by Phe; ref Westfall et al., 2014; cited from earlier work
PpADT-G [13] = test: Inhibition of ADT activity by Phe, recombinant enzyme; type: biochemical, Pinus pinaster
In short: as §5

PpADT-Gmut^8 [14] = test: Effect of 100 μM Phe over ADT activity, mutant enzyme; type: biochemical, Pinus pinaster; conditions: Phe at 100 µM
In short: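 His-tagged recombinant mutant enzyme without its transit peptide, expressed in E. coli BL21 DE3 RIL and Ni-purified. About 1 µg protein in 50 mM Tris pH 8.0 was preincubated 5 min at 30°C with 100 µM Phe. Arogenate was added to start the reaction, and methanol stopped it. Phe formed was quantified by UPLC/MS against a pure-Phe calibration. Activity is relative to the no-Phe control; error bars sd.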

PpADT-Gmut^12 = test: Inhibition of PDT activity by Phe, mutant enzyme; type: biochemical, Pinus pinaster; conditions: read-out: IC50 (μM) for Phe; PDT reaction, 1 mM of substrate (Ppa); Ala316→Ser
In short: as §1

Niben8991 = test: Effect of 100 μM Phe over ADT activity, recombinant type-I ADT; type: biochemical, Nicotiana benthamiana; conditions: 100 µM of Phe, 100 µM of substrate (Agn), compared to control (absence of Phe)
In short: as §4

Cucsa52640 = test: as above; type: biochemical, Cucumis sativus; conditions: 100 µM of Phe, 100 µM of substrate (Agn), compared to control (absence of Phe)
In short: as §4

[15] = read-out: PDT IC50 (μM of Phe), 1 mM of Ppa

IC50 (PpADT-Gmut^103): 234 ± 4.9 µM
Proposed type of inhibition (PpADT-Gmut^1 [1]): allosteric; also recorded: Cooperative
IC50 (PpADT-Gmut^1 [1]; [15]): 390 ± 15.4 µM
IC50 (PpADT-Gmut^9): 17.5 ± 3.7 µM
IC50 (PpADT-Gmut^62): 333.5 ± 3.1 µM
effect on ADT activity (AtADT4): not substantially affected
IC50 (PpADT-Cmut^1 [2]): ~52.8 µM and 52.8 µM
IC50 (PpADT-Gmut^16): 17.2 ± 0.2 µM
IC50 (PpADT-Gmut^13): 23.6 ± 1.4 µM
IC50 (PpADT-Gmut^1 [4]): > 100 µM
IC50 (PpADT-C [5]): > 100 µM
IC50 (PpADT-Gmut^102): 135.4 ± 0.7 µM
Proposed type of inhibition (PpADT-C [6]): Cooperative
IC50 (PpADT-C [6]; [15]): 320 µM
IC50 (PpADT-Gmut^10): 184 ± 24.7 µM
IC50 (PpADT-Gmut^8 [7]): 445 µM
IC50 (PpADT-Gmut^11): 14.6 ± 2.3 µM
IC50 (PpADT-Gmut^6): 333 ± 8 µM
Proposed type of inhibition (PpADT-Cmut^1 [8]): Uncompetitive
IC50 (PpADT-Cmut^1 [8]; [15]): ~36.1 µM and 36.1 µM
Ki (PpADT-Cmut^1 [8]; read-out: PDT K i (μM of Phe)): 170 ± 16.3 µM
decrease in ADT activity (AtADT1): > 90%
Proposed type of inhibition (PpADT-G [11]): Uncompetitive
IC50 (PpADT-G [11]; [15]): 47.7 ± 3 µM
Ki (PpADT-G [11]; read-out: PDT K i (μM of Phe)): 28.1 ± 1 µM
ADT activity at 100 µM of Phe (PpADT-G [13]; 100 µM of Phe): mostly inactive
IC50 (PpADT-G [13]; read-out: ADT IC50 (μM of Phe), ADT activity, 0.1 mM of Agn): 27.6 ± 1.5 µM
IC50 (PpADT-Gmut^12): 26 ± 4.8 µM
SMILES: N[C@@H](Cc1ccccc1)C(=O)O [Phe, phenylalanine]
decrease in ADT activity (Potri11G4700): > 90%
Ki (plastidial CM [3]): 1100 µM
effect on ADT activity (Zeama2G125923): not substantially affected
effect on ADT activity (Potri4G188100): not substantially affected
effect on ADT activity (Orysa4G33390): not substantially affected
IC50 (plastidial CM [9]): 82 µM
IC50 (ADT activity): ~35 µM
Ki (plastidial CM [10]): 550 µM
IC50 (plastidial CM [12]): 50 µM
Phe-mediated inhibition of ADT activity compared to the wild-type (PpADT-Gmut^8 [14]): more resistant to inhibition than the wild-type
decrease in ADT activity (Niben8991): > 90%
decrease in ADT activity (Cucsa52640): > 90%
